Assay outcomes: PubChem, The Scripps Research Institute Molecular Screening Center
TCR CD3 inh: human TCR-CD3 binding inhibition; TAMRA-labeled TCR probe fluorescence, biochemical; inhibition, % at 9.4 µM; 360,000 compounds, 0.37% hits; AID 651800; in the data active = inhibition above about 19%;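 note: recombinant mutant TCR 2C K166C tagged with TAMRA read by polarization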
Tn6 DDE FP: DD(E)-Tn6 binding inhibition, primary FP screen; Fibrin DD(E) TRITC-Tn6 fluorescence polarization displacement; inhibition, % at 8.3 µM; 370,000 compounds, 0.21% hits; AID 720509;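 active = inhibition above a per-campaign cutoff: mean of compounds within control limits plus 3 SD, cut at about 15% in these data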
Target sequence (P02675 whole entry, looked up): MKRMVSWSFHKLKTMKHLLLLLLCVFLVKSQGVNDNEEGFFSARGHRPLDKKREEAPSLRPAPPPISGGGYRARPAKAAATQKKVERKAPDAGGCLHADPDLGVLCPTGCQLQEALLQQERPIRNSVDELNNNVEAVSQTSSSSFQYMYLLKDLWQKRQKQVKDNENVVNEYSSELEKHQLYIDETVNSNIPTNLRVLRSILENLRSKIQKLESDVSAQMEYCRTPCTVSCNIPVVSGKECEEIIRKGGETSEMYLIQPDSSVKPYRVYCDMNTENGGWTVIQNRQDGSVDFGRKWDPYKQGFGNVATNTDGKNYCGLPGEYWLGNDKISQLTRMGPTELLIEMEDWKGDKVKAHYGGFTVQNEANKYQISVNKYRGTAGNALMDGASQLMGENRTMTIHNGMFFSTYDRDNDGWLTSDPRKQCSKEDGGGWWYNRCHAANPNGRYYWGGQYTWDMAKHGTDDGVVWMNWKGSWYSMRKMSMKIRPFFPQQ
SIAE primary: blocks human sialic acid acetylesterase. Q9HAT2. SIAE FP-Rh probe binding, fluorescence polarization. inhibition, % at 9.66 µM. 370,000 compounds, 0.69% hits;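 active = inhibition above a cutoff: mean of compounds within the control limits plus 3 SD of those, cut at about 17% in these data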
Tn7 DDE FP: DD(E)-Tn7 binding inhibition, primary FP screen; P02675; FP displacement of FITC-Tn7 peptide from fibrin DD(E); 0% = median of compound wells per plate; inhibition, % at 8.3 µM; 370,000 compounds, 0.13% hits; AID 720508;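 active = inhibition above the mean of compounds falling within the control limits plus 3 SD of them, cut at about 14% in these data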
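Test system: human clot-derived fibrin DD(E) complex / Quantity: 2 µM final DD(E) protein / Incubation: 10 min plus 3 h, room temperature / Measured by: fluorescence polarization / Benchmarks: high control of 10 µM Aha-Tn7 peptide / Replicates: singlicate testing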
HTRA1 inhibitor: HTRA1 (human) protease inhibition; 340,000 compounds, 0.5% hits; Q92743; inhibition, % at 5.96 µM; recombinant HTRA1, FP-rhodamine activity-based probe, fluorescence polarization; AID 504803; in the data active = inhibition above about 36%
mABHD4 FP: ABHD4 (mouse) inhibition, primary FP screen; Q8VD66; purified mABHD4, FP-Rh probe fluorescence polarization; inhibition, % at 8.92 µM; 370,000 compounds, 0.54% hits; AID 720543;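 active = inhibition exceeding the mean over every tested compound plus 3 SD, cut at about 30% in these data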
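Assay system: wild-type mouse ABHD4 protein; compound: single nominal dose of 8.92 µM, 0.89% DMSO final; schedule: 45 min + 60 min at 25 °C; measured by: FP readout, ex 525 nm / em 598 nm; evaluation: % inhibition of FP-Rh probe binding versus controls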
HTRA1 inh conf: HTRA1 (human) inhibition, confirmation; recombinant HTRA1, FP-rhodamine activity-based probe, fluorescence polarization; shares compounds with HTRA1 inhibitor; inhibition, % at 5.96 µM; 1,600 compounds, 66% hits;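 active = mean inhibition over three repeats above a set limit taken from the earlier primary screen, cut at about 37% in these data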;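 note: inhibitors block probe binding so polarization drops and inhibition rises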
Hits are given with their value; i = inactive; nt = not tested or not shown. A selection: hits, their analogues and other compounds. The true share with any hit is near 1.8%.

SMILES	TCR CD3 inh	Tn6 DDE FP	SIAE primary	Tn7 DDE FP	HTRA1 inhibitor	mABHD4 FP	HTRA1 inh conf
CCCCOCCCNC(=O)C[C@H]1C[C@@]2(C(=O)OC)C(=C[C@H](C(C)(C)C)O[C@@H]2C)N(Cc2ccc(Cl)cc2Cl)C1=O	nt	i	i	i	nt	i	nt
Cc1cc(N(CCO)CCO)ccc1C(c1ccc(N(CCO)CCO)cc1C)c1ccccc1Cl	i	i	i	i	41	i	i
Nc1ccn([C@@H]2O[C@H](C(=O)NCCc3ccc(F)cc3)[C@@H](O)[C@H]2O)c(=O)n1	i	i	i	i	nt	i	nt
O=C1CC(Nc2ccc(N3CCOCC3)cc2)C(=O)N1c1cccc(C(F)(F)F)c1 (stereo not drawn)	nt	nt	nt	nt	61	nt	i
Oc1ccc(/C=N/Nc2cccc3cccnc23)c(O)c1	i	i	i	i	47	i	i
C=CCN1C(=O)[C@@H](CC(=O)NCc2cccc3ccccc23)[C@]2(C(=O)OCC)CCCCC/C=C/12	nt	i	i	i	nt	i	nt
CCCC[C@H](C(=O)N(CC)c1ccccc1)[C@@H](O)c1ccc(Cl)cc1	nt	i	i	i	nt	i	nt
Oc1cccc2ccc(/C=C/c3ccccc3Br)nc12	i	i	i	i	51.6	i	44.8
CCn1c(=O)c(C(=O)CN2c3ccccc3CC2C)c(N)n(Cc2ccccc2)c1=O (stereo not drawn)	i	i	i	i	37.8	i	i
CCOC(=O)C1=NOC(C(=O)NC2CCCC2)(C(=O)C2CC2)C1 (stereo not drawn)	nt	i	i	i	nt	i	nt
N#C/C(=C(/O)c1ccccc1F)c1nc2cc(C(F)(F)F)ccc2s1	i	i	i	i	i	i	nt
Cc1cccc(CN2[C@@H](C)[C@H](c3ccccc3)Oc3cc(Br)ccc3S2(=O)=O)c1	i	i	i	i	nt	i	nt
O=C(NNC(=S)NC(=O)c1ccco1)c1ccc(NC(=O)c2ccccc2)cc1	i	i	i	i	i	i	nt
O=C(NCCc1ccc(O)c(O)c1)C1COc2ccccc2O1 (stereo not drawn)	i	i	i	i	40	i	61
COCc1cc(C)nc(SCC(=O)c2ccc(O)c(O)c2)c1C#N	i	i	i	i	60.6	i	50.1
CN(C)c1nc(-c2ccccn2)nnc1-c1ccccc1	i	i	i	i	51.9	i	56.9
c1ccc2cc(-c3cc4ccccn4c3)ccc2c1	i	i	i	i	39.4	i	i
COC(=O)[C@]12C[C@H](CC(=O)N3CCCCC3)C(=O)N(CCc3ccc(OC)c(OC)c3)C1=C[C@H](COCc1ccccc1)O[C@@H]2C	nt	i	i	i	nt	i	nt
COc1ccc(/C=N/N2C(=O)CSC2=S)cc1	i	i	i	i	i	i	nt
O=C(CSc1nc2nn(-c3ccccc3)c(=O)c-2c2n1CCCCC2)c1ccc(O)c(O)c1	nt	nt	nt	nt	74	nt	97
O=C(N/N=C/c1cc2c(c([N+](=O)[O-])c1)OCO2)c1ccncc1	i	i	i	i	i	i	nt
CC(C)[C@H]1Cn2nnc(-c3ccccc3)c2Cn2c3ccccc3c(=O)n21	nt	i	i	i	nt	i	nt
Cc1ccc(N=Nc2ccc(O)c3ncccc23)cc1	i	i	i	i	49.7	i	69.5
CCOc1ccc(S(=O)(=O)N(C)CC(=O)NCc2ccco2)cc1	i	i	i	i	i	i	nt
CN(C)c1ccc(/C=[N+](\[O-])C2SC(=S)N(C)C2(C)C)cc1 (stereo not drawn)	i	i	i	i	i	i	nt
SMILES	TCR CD3 inh	Tn6 DDE FP	SIAE primary	Tn7 DDE FP	HTRA1 inhibitor	mABHD4 FP	HTRA1 inh conf
CCCCCCCCN1C(=O)[C@@H](CC(=O)NCc2cccc(C(F)(F)F)c2)C[C@@]2(C(=O)OC)C1=C[C@H](C(C)C)O[C@@H]2C1CC1	nt	i	i	i	nt	i	nt
COc1ccc(-c2nn(-c3ccccc3)cc2/C=N/N2C(=O)CSC2=S)cc1	i	i	i	i	67.9	i	53.3
CC(C)(C)OC(=O)N1CCC[C@@H]1C(=O)N1CCC[C@@H]1C(=O)NCc1ccccc1	i	i	i	i	nt	i	nt
Oc1c(C(Nc2nc3ccccc3s2)c2ccco2)ccc2cccnc12 (stereo not drawn)	i	i	i	i	36	i	40
CCCCCc1ccc(OCCCC[n+]2ccccc2)c(CCCCC)c1	nt	nt	nt	nt	i	nt	nt
COc1cc(CCCN2CCNC[C@@H]2c2ccccc2)cc(OC)c1OC	i	i	i	i	i	i	nt
Oc1ccc(N=Nc2ccccc2C(F)(F)F)c2cccnc12	i	i	i	i	53.5	i	74.7
O=C(/C=C/c1ccco1)Oc1cc(Br)cc(/C=N/NC(=O)c2ccccc2O)c1	i	i	i	i	84	i	143
Cc1ccc(N=Nc2ccc(O)c3ncccc23)cc1C	i	i	i	i	38.8	i	82.2
CC(N=Cc1cccc(O)c1O)c1ccccc1 (stereo not drawn)	nt	nt	nt	nt	66.1	nt	100.1
O=c1[nH][nH]c2cc(=O)n(-c3cccc(C(F)(F)F)c3)nc12	i	i	i	i	58.7	61.8	i
C[C@H](O)[C@@H]1CN2CCc3ccc(N4CCOCC4)cc3[C@@H]2C[C@@H]1N(C)CC1CCCCC1	nt	i	i	i	nt	i	nt
O=C(N/N=C/c1sc(N2CCOCC2)nc1-c1ccccc1)c1cccc(S(=O)(=O)N2CCOCC2)c1	i	i	i	i	44.9	i	119.0
O=C(NCCc1ccccc1)C1COc2ccccc2O1 (stereo not drawn)	i	i	i	i	i	i	nt
O=C(O)c1ccccc1NCc1cccnc1	i	i	i	i	nt	i	nt
CCCC(=O)NC(c1cccs1)c1cc(Cl)c2cccnc2c1O (stereo not drawn)	i	i	i	i	63	i	56
C=CCN(C)CC#Cc1ccc(C)cc1	nt	i	i	i	nt	i	nt
COc1ccccc1NC(=S)NCCc1c[nH]c2ccccc12	i	i	i	i	i	i	nt
COC(=O)C1CCCN(C(=O)C2CCN(S(=O)(=O)c3cccs3)CC2)C1 (stereo not drawn)	nt	i	i	i	nt	i	nt
CCCC(=O)NC(c1ccc2c(c1)OCO2)c1cc(Cl)c2cccnc2c1O (stereo not drawn)	nt	nt	nt	nt	62	nt	59
CC1=NN(c2ccccc2)C(=O)C1	i	i	i	i	i	i	nt
Cc1cccc(OCCC(=O)NNC(=O)Cn2nc(C)cc2C)c1	i	i	i	i	i	i	nt
O=C(N=C1N(CC2CC2)CC2(C=C3CCCCC3n3c(=O)n(-c4ccccc4)c(=O)n32)N1C(=O)OCc1ccccc1)c1ccccc1 (stereo not drawn)	nt	i	i	i	nt	i	nt
Cc1ccccc1N=Cc1cccc(O)c1O	nt	nt	nt	nt	49.3	nt	i
O=C(NCCc1c[nH]c2ccccc12)OCc1cn(Cc2ccc(F)cc2F)nn1	nt	i	i	i	nt	i	nt
O=C(Cc1c[nH]c2ccccc12)Nc1ccc(Nc2cccnc2)c(Br)c1	i	i	i	i	nt	i	nt
O=C1C=C(O)c2[nH]c(=O)ccc2C1=O	i	i	i	i	46.5	i	i
